In the library only some 2.3% were active in any assay of this set; here they are far more common.
TRPC4 agonist – activators of mouse TRPC4 channel; Q9QUQ5; HEK293 TRPC4beta/mu-opioid, Fluo4 calcium fluorescence; hits give high values; B-score at 10 µM; actives 0.49% (n = 310,000);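 active means B-score above 5 SD of library B-scores, and initial fluorescence ratio not above library mean plus 5 SD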;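 further: positive B-score marks a calcium rise read as TRPC4 activation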
Target sequence (Q9QUQ5 whole entry, looked up): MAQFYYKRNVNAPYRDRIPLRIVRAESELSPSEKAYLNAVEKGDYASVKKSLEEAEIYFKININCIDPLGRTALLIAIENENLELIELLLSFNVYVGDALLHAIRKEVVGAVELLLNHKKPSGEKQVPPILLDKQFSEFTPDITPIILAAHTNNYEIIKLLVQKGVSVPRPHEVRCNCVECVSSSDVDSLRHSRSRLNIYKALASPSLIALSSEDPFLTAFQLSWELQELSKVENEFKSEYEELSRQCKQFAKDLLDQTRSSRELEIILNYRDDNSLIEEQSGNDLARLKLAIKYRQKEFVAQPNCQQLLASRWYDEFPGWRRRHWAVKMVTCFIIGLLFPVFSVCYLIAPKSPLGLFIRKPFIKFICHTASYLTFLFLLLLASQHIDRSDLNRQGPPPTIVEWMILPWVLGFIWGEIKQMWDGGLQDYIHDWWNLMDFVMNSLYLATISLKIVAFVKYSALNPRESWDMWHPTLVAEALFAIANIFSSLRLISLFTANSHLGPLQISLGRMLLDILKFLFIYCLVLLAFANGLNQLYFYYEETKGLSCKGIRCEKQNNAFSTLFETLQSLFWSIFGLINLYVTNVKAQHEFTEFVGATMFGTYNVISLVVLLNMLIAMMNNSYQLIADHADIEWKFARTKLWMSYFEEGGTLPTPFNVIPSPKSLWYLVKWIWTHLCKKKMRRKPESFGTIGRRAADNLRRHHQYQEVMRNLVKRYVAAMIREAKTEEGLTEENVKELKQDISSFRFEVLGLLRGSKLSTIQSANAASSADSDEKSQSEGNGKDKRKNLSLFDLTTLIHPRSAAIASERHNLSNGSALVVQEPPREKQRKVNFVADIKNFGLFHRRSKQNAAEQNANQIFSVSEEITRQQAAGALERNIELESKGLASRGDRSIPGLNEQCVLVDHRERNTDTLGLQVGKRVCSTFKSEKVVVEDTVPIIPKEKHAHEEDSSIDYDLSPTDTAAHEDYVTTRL
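Assay system: HEK293 stable line with TRPC4beta plus mu-opioid receptor; schedule: 45 min room-temperature Fluo4 loading, 110 s read; technique: kinetic Fluo4 calcium fluorescence; evaluation: integrated baseline-normalised fluorescence ratio, converted to per-well B score; controls: buffer (low) and maximal DAMGO (high)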
TRPC6 activator – mouse TRPC6 channel activation; Q61143; HEK293-TRPC6 membrane potential dye fluorescence; hits give high values; B-score at 10 µM; actives 0.13% (n = 310,000); AID 2550;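 active means B-score of the integrated fluorescence ratio above library mean plus 3 SD, and starting fluorescence ratio within library mean plus 5 SD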;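 further: higher score means more depolarization so channel activation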
TRPC6 inh – inhibitors of mouse TRPC6 channel. Q61143. HEK293-TRPC6, membrane potential dye, ACh-evoked depolarization; hits give low values. B-score at 10 µM. actives 1.1% (n = 310,000). AID 2553;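 active means B-score under library mean minus 3 SD, initial fluorescence not abnormally high, positive integrated signal ratio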;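 further: B-score derived from integrated fluorescence ratio over the kinetic read; more negative B-score means stronger inhibition of depolarization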
TRPC4 potent – TRPC4 (mouse) allosteric potentiation; Q9QUQ5; HEK293 TRPC4beta/mu-opioid, DAMGO EC20, Fluo-4 Ca2+ flux; hits give high values; B-score at 10 µM; actives 0.42% (n = 310,000); AID 2227;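 active means B-score of calcium response area above 5 SD of library B-scores, with initial fluorescence ratio within 5 SD of library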
TRPC4 block – blocks the mouse TRPC4 cation channel; Q9QUQ5; HEK293 TRPC4beta/mu-opioid, DAMGO-evoked Fluo4 calcium flux; hits give low values; B-score at 10 µM; actives 0.39% (n = 300,000); AID 2247;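 active means B-score over 3 SD under the library average, no early fluorescence shift, positive overall ratio signal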
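System: stable TRPC4beta/mu-opioid receptor HEK293 cells; Dosing: single-point compound dosing; Measured by: Fluo4 Ca2+ flux fluorescence; Read-out basis: per-well B score of integrated baseline-normalized Fluo4 ratio.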
TRPC4 spec 2 – mouse TRPC4 off-target activity of TRPC6 inhibitors, second screen. shares compounds with TRPC6 inh. HEK293 TRPC4/MOR, membrane potential dye fluorescence; channel activated by saturating DAMGO dose. inhibition, % at 10 µM. actives 42% (n = 920). AID 2776;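 active means compounds whose fluorescence signal differed from control wells by over 3 SD, either direction, in both duplicate plates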
TRPC4 spec – selectivity of TRPC6 inhibitors: effect on mouse TRPC4 | shares compounds with TRPC6 inh | HEK293 TRPC4/mu-opioid, membrane potential fluorescence | activity change, negative = inhibition, % at 10 µM | actives 61% (n = 920) | AID 2777;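 active means rise or fall in signal beyond 3 SD of buffer-only wells in both replicate plates, either sign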;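 further: integrated kinetic ratio of fluorescence range over baseline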
HEK293 MPD ctr 2-1 – second check of TRPC6 inhibitor effects in parental HEK293 cells; shares compounds with TRPC6 inh; parental HEK293 membrane potential dye fluorescence; maximal acetylcholine challenge after compound addition; signal change vs control, % at 10 µM; actives 31% (n = 920); AID 2779;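 active means membrane potential signal moving either way by over 3 SD of the maximum-effect control, in both duplicate plates, meaning non-specific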
HEK293 MPD ctr-1 – parental HEK293 nonspecific activity of TRPC6 inhibitors | shares compounds with TRPC6 inh | parental HEK293 membrane potential dye fluorescence | membrane potential signal change, % at 10 µM | actives 60% (n = 920);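 active means membrane potential signal shifting up or down by more than 3 SD of buffer-only wells, on both duplicate plates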
HEK293 MPD ctr-2 – counter-screen for TRPC6 modulators: effect in parental HEK293 cells; shares compounds with TRPC6 inh; actives 51% (n = 2,400); membrane potential dye fluorescence; membrane potential signal change, % at 10 µM;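 active means membrane potential signal moves up or down beyond 5 SD from buffer-only wells, on both duplicate plates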
HEK293 MPD ctr 2-2 – second counter-screen for TRPC6 modulators: effect in parental HEK293 cells | shares compounds with TRPC6 inh | membrane potential dye fluorescence; after compound, maximal acetylcholine stimulation | inhibition, % at 10 µM | actives 14% (n = 2,400);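 active means membrane potential signal drops by more than 5 SD from the mean control signal, in both duplicate plates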
TRPC4/MOR mod – mouse TRPC4 off-target activity of TRPC6 modulators | shares compounds with TRPC6 inh | HEK293 TRPC4/mu-opioid, membrane potential fluorescence | percent change from control (negative = decrease, positive = increase), % at 10 µM | actives 69% (n = 2,400) | AID 488927;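 active means membrane potential signal moved up or down beyond 5 SD of buffer control wells, in both duplicate plates, actives on both sides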
TRPC4/MOR inh 2 – second selectivity test of TRPC6 modulators against mouse TRPC4; shares compounds with TRPC6 inh; HEK293 TRPC4/mu-opioid, membrane potential dye fluorescence; stimulated with maximal-effect DAMGO; inhibition, % at 10 µM; actives 55% (n = 2,400);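 active means drop in membrane potential signal beyond 5 SD of the control wells in both duplicate plates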;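 further: TRPC4 counter screen for TRPC6 hits run under conditions tuned for TRPC6 not TRPC4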
TRPC6 block conf – confirmation of mouse TRPC6 inhibitors. actives 43% (n = 3,300). HEK293-TRPC6, membrane potential dye, ACh-evoked depolarization. shares compounds with TRPC6 inh. inhibition, % at 10 µM;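 active means fluorescence ratio falls more than 5 SD below the full-stimulation control mean, in both duplicate runs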;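 further: integrated fluorescence ratio of peak minus minimum over baseline after agonist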
TRPC6 act conf – mouse TRPC6 activator confirmation | AID 488961 | actives 11% (n = 2,800) | shares compounds with TRPC6 inh | activation, % at 10 µM | HEK293-TRPC6 membrane potential dye fluorescence, FDSS;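 active means ratio signal rise beyond 5 SD above unstimulated control wells' mean, seen in both duplicate runs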
Each line names hits and unclear results; the compound was inactive in the other large screens (follow-up assays come after a bar, where shown).

COc1ccc(CNc2nc3ccccc3n2CCN2CCCCC2)c(OC)c1	TRPC6 inh -10.1 | TRPC4 spec 2 42.5% | TRPC4 spec 9.3% | HEK293 MPD ctr 2-1 252.0% | HEK293 MPD ctr-1 7.9% | TRPC6 block conf inactive | TRPC6 act conf inactive
COc1ccc(-c2cn(-c3ccc(Br)cc3)c3[n+]2CCS3)cc1	TRPC6 inh -5.9 | HEK293 MPD ctr-2 inactive | HEK293 MPD ctr 2-2 inactive | TRPC4/MOR mod inactive | TRPC4/MOR inh 2 inactive | TRPC6 block conf inactive | TRPC6 act conf inactive
Cc1cc(C)nc(/N=C(\N)Nc2ccc(SC(F)F)cc2)n1	TRPC4 agonist 43, TRPC6 inh -6.4 | HEK293 MPD ctr-2 -132% | HEK293 MPD ctr 2-2 inactive | TRPC4/MOR mod -23% | TRPC4/MOR inh 2 48% | TRPC6 block conf inactive | TRPC6 act conf inactive
CC(C)CCOc1cccc(OCC(=O)Nc2ccncc2)c1	none
Cc1ccc(C)c(NS(=O)(=O)c2cc(C(=O)NCc3ccccn3)ccc2Cl)c1	none
Cc1cc(N2CCN(C)CC2)n2nc(-c3ccc(Cl)cc3)nc2n1	TRPC6 inh -6.94 | HEK293 MPD ctr-2 -310.0% | HEK293 MPD ctr 2-2 96.5% | TRPC4/MOR mod -28.0% | TRPC4/MOR inh 2 53.0% | TRPC6 block conf 65.5% | TRPC6 act conf inactive
CCCN1CCC(N(CCc2ccccc2)Cc2ccccc2)CC1	none
Cn1c(-c2ccc3c(c2)OCO3)cnc1NCc1ccc(Cl)cc1	TRPC6 inh -6.2 | HEK293 MPD ctr-2 inactive | HEK293 MPD ctr 2-2 inactive | TRPC4/MOR mod inactive | TRPC4/MOR inh 2 76% | TRPC6 block conf 48% | TRPC6 act conf inactive
CC(=O)NCC1CCCN(Cc2cn(-c3ccccc3)nc2-c2ccc3c(c2)OCO3)C1 (stereo not drawn)	none
Cc1cccn2c(=O)c3cc(C(=O)NC(C)C)c(=N)n(Cc4ccncc4)c3nc12	TRPC6 inh -7.57 | TRPC4 spec 2 72.5% | TRPC4 spec -19.3% | HEK293 MPD ctr 2-1 -15.5% | HEK293 MPD ctr-1 -303.5% | TRPC6 block conf 76.5% | TRPC6 act conf inactive
CC(C)C(NS(=O)(=O)c1ccccc1)C(=O)N1CCCC1 (stereo not drawn)	none
O=C(CC1OCC2CCCN2C1=O)Nc1ccc([N+](=O)[O-])cc1 (stereo not drawn)	none
Cn1c(Cc2nc(-c3cnccn3)no2)nnc1SCC(=O)Nc1ccccc1	none
CC(=O)NCCc1c[nH]c2ccc(OCC(O)CNC(C)(C)C)cc12 (stereo not drawn)	none

Bioassay records as filed in PubChem BioAssay.
